Source: article PMC6800648 (Cell chemical biology, 2019)
Numbered stars: 1 amine (or outer) side, 2 acyl side, 3 side chain; on linkers, the order of the positions; unused ones are H or OH. Square brackets hold non-standard residues; d marks the D form. Peptide text beside a SMILES is read from it. * marks the point of attachment. NH(CH2CH2O)11C2H4NHBiotinyl = O=C(CCCC[C@@H]1SC[C@@H]2NC(=O)N[C@@H]21)NCCOCCOCCOCCOCCOCCOCCOCCOCCOCCOCCOCCN*; Lys(Me,2-norbornyl) = CN(CCCC[C@H](N)C(=O)O)C1CC2CCC1C2; X10 = CN(CCCC[C@H](N[*:1])C(=O)[*:2])C1C2CC3CC(C2)CC1C3; Benzoyl(4-tBu) = CC(C)(C)c1ccc(C(=O)*)cc1; Lys(Et2) = CCN(CC)CCCC[C@H](N)C(=O)O

How the values were obtained:
[1] = tested on: 120 purified Kme reader domains; test: Chromatin-associated domain array; format: binding; details: biotinylated ligand, fluorescently tagged streptavidin visualization
canonical PRC1 complex = test: Chemiprecipitation; format: binding, human; details: PC3 cell lysates, western blot
Method in brief: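 PC3 cells in DMEM/F12 plus 10% FBS were grown to 80–90% confluency, trypsinised, PBS-washed twice, and lysed fresh or after flash freezing. Lysates were pulled down with biotinylated test compounds. Beads were boiled in Laemmli buffer at 95 °C for 3 min, with 1% input. Proteins were separated by SDS-PAGE and blotted to PVDF. Primary antibody overnight at 4°C; infrared secondaries (1:10,000).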

CBX7 = molecular target: T1, CBX7 (Mus musculus, UniProt Q8VDS3); test: Polycomb in-vivo Assay; format: cell-based
T1 sequence (Q8VDS3 2-69 limits assumed): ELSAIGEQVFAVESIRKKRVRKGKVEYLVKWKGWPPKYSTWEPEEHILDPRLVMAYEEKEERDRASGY

[2] = Solubility observed in the Polycomb in-vivo Assay; details: above 30 mM in the Polycomb in-vivo Assay
[3] = molecular target: T2, CDYL2 chromodomain (residues 1–75 of NP_689555) (UniProt Q8N8U2 1-75); test: ITC
T2 sequence (looked up): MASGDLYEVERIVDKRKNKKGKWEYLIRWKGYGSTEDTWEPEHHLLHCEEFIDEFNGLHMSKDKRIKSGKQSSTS

[4] = molecular target: T3, CBX2 chromodomain (residues 9–66 of NP_005180) (UniProt Q14781-1 9-66); test: ITC
T3 sequence (looked up): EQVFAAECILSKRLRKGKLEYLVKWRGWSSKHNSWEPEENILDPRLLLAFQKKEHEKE

[5] = molecular target: T4, CBX6 chromodomain (residues 8–65 of NP_055107) (UniProt O95503 8-65); test: ITC
T4 sequence (looked up): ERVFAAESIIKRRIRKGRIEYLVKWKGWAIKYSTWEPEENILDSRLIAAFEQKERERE

CBX7 chromodomain = CBX7 chromodomain (UniProt O95931 8-62); test: fluorescence polarization

## CCN(CC)CCCC[C@H](NC(=O)[C@H](CC(C)C)NC(=O)[C@H](C)NC(=O)[C@H](Cc1ccccc1)NC(=O)c1ccc(C(C)(C)C)cc1)C(=O)N[C@@H](CO)C(=O)NCCOCCOCCOCCOCCOCCOCCOCCOCCOCCOCCOCCNC(=O)CCCC[C@@H]1SC[C@@H]2NC(=O)N[C@@H]21 [UNC4195, 4-(tert-butyl)-N-((2S,5S,8S,11S,14S)-11-(4-(diethylamino)butyl)-14-(hydroxymethyl)-8-isobutyl-5-methyl-3,6,9,12,15,53-hexaoxo-57-((3aS,4S,6aR)-2-oxohexahydro-1H-thieno[3,4-d]imidazol-4-yl)-1-phenyl-19,22,25,28,31,34,37,40,43,46,49-undecaoxa-4,7,10,13,16,52-hexaazaheptapentacontan-2-yl)benzamide, reference compound] ({Benzoyl(4-tBu)}-FAL[Lys(Et2)]S-{NH(CH2CH2O)11C2H4NHBiotinyl})
[1]
  selectivity profile on CADOR microarray: binding interactions were only detected for all five Polycomb CBX chromodomains and a small subset of CDY chromodomains
Canonical PRC1 complex
  pulldown of canonical PRC1 components (CBX4, CBX7, CBX8, RING1B, BMI1): we detected pulldown of CBX4, CBX7, CBX8, RING1B, and BMI1

## CC(C)C[C@H](NC(=O)[C@H](C)NC(=O)[C@H](Cc1ccccc1)NC(=O)c1ccc(C(C)(C)C)cc1)C(=O)N[C@@H](CCCCN(C)C1CC2CCC1C2)C(=O)N[C@@H](CO)C(=O)NCCOCCOCCOCCOCCOCCOCCOCCOCCOCCOCCOCCNC(=O)CCCC[C@@H]1SC[C@@H]2NC(=O)N[C@@H]21 (stereo partly drawn) [UNC5355, N-((2S,5S,8S,11S,14S)-11-(4-(bicyclo[2.2.1]heptan-2-yl(methyl)amino)butyl)-14-(hydroxymethyl)-8-isobutyl-5-methyl-3,6,9,12,15,53-hexaoxo-57-((3aS,4S,6aR)-2-oxohexahydro-1H-thieno[3,4-d]imidazol-4-yl)-1-phenyl-19,22,25,28,31,34,37,40,43,46,49-undecaoxa-4,7,10,13,16,52-hexaazaheptapentacontan-2-yl)-4-(tert-butyl)benzamide] ({Benzoyl(4-tBu)}-FAL[Lys(Me,2-norbornyl)]S-{NH(CH2CH2O)11C2H4NHBiotinyl})
[1]
  selectivity profile on CADOR microarray: binding interactions were only detected for all five Polycomb CBX chromodomains and a small subset of CDY chromodomains
Canonical PRC1 complex
  pulldown of CBX2 and CBX6: not detected
  pulldown of canonical PRC1 components (CBX4, CBX7, CBX8, RING1B, BMI1): all five components previously mentioned were similarly pulled down

## COC(=O)[C@H](CO)NC(=O)[C@H](CCCCN(C)C1C2CC3CC(C2)CC1C3)NC(=O)[C@H](CC(C)C)NC(=O)[C@H](C)NC(=O)[C@H](Cc1ccccc1)NC(=O)c1ccc(C(C)(C)C)cc1 (stereo partly drawn) [UNC6373, methyl N^6-((1S,3S,5S,7S)-adamantan-2-yl)-N^2-(4-(tert-butyl)benzoyl)-L-phenylalanyl-L-alanyl-L-leucyl-N^6-methyl-L-lysyl-L-serinate] ({Benzoyl(4-tBu)}-FAL[X10]S-OMe)
CBX7
  EC50: 1020 ± 175 nM
[2]
  solubility in this assay: markedly poor solubility

B1: UNC4976 (peptide)
peptide: FALKS
modifications: N-terminal 4-(tert-butyl)benzoyl cap on Phe1; Lys4 is N6-(bicyclo[2.2.1]heptan-2-yl)-N6-methyl-L-lysine (N6-methyl-N6-norbornyl lysine); C-terminal methyl ester on Ser5
[3]
  fold selectivity for CBX4/7 over CDYL2: 8 fold
[4]
  fold selectivity for CBX4/7 over CBX2: 28 fold
[5]
  fold selectivity for CBX4/7 over CBX6: 9 fold

B2: FAM-ANRIL-RNA (ANRIL Loop C) FP probe (structured_RNA)
RNA: UGGAGUUGCGUUCCA
CBX7 chromodomain
  binding signal: 4 fold affinity (alpha)
